Measured values reported in ChEMBL document CHEMBL5532699, “Design, docking optimization, and evaluation of biotin-PEG4-1,8-naphthalimide as a potent and safe antitumor agent with dual targeting of ferroptosis and DNA” (RSC Med Chem, 2024).
pIC50: −log10 of the molar value.

Key:
MGC-803 [1] = assay: Antitumor activity against human MGC-803 cells xenografted in nude mouse assessed as tumor inhibition ratio at 5 mg/kg, ip administered once every two days for 21 days relative to control; type: functional; settings: MGC-803, 504 h, time 21 day
How it was run: (§1)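 1×10^6 tumour cells were injected subcutaneously into the right flank of nude mice. At a mean tumour volume of 60–80 mm³, mice were randomised into solvent control and treated groups (n = 6). Compound in 5% v/v DMSO/saline was given i.p. every 2 days. Tumour length and width were measured, V = lw²/2, and tumour weight was recorded.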

U-251 [2] = assay: Antiproliferative activity against human U-251 cells incubated for 48 hrs by MTT assay; type: functional, cell-based; settings: U-251, 48 h
How it was run: (§2)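 Monolayer cells in DMEM with 10% FBS, penicillin and streptomycin, 37°C, 5% CO2. Exponentially growing cells were seeded in 96-well plates and exposed to compound for 48 h. MTT was then added for 4 h at 37°C. Medium was removed, formazan dissolved in DMSO, and OD read at 490 nm. Each plate had five replicate wells, and assays were repeated three times per line.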

MGC-803 [3] = assay: Antiproliferative activity against human MGC-803 cells incubated for 48 hrs by MTT assay; type: functional, cell-based; settings: MGC-803, 48 h
How it was run: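 Cells kept as monolayers in DMEM with 10% FBS, streptomycin and penicillin, 37°C, 5% CO₂. Exponentially growing cells seeded in 96-well plates, exposed 48 h, then MTT (10 mg/mL stock) for 4 h at 37°C. Medium removed, formazan dissolved in DMSO, OD read at 490 nm. Five wells per condition; each cell line run three times.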

T-24 = assay: Antiproliferative activity against human T24 cells incubated for 48 hrs by MTT assay; type: functional, cell-based; settings: T-24, 48 h; how it was run: as §2
MDA-MB-231 = assay: Antiproliferative activity against human MDA-MB-231 cells incubated for 48 hrs by MTT assay; type: functional, cell-based; settings: MDA-MB-231, 48 h; how it was run: as §2
A549 = assay: Antiproliferative activity against human A549 cells incubated for 48 hrs by MTT assay; type: functional, cell-based; settings: A549, 48 h; how it was run: as §2
HCT-116 = assay: Antiproliferative activity against human HCT-116 cells incubated for 48 hrs by MTT assay; type: functional, cell-based; settings: HCT-116, 48 h; how it was run: as §2
[4] = Cytotoxicity against HK-2 cells incubated for 48 hrs by MTT assay; type: toxicity, cell-based; settings: human; how it was run: as §2
[5] = Cytotoxicity against HUVEC cells incubated for 48 hrs by MTT assay; type: toxicity, cell-based; settings: human; how it was run: as §2
[6] = Metabolic stability in male CD-1 mouse liver microsomes assessed as half life at 2 uM incubated for 60 min in the presence of NADPH by LC-MS/MS analysis; type: ADME, Microsome
How it was run: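 Male CD-1 mouse liver microsomes at 0.5 mg/mL final in 100 mM phosphate buffer, pH 7.4. Mixture was preincubated with 1 mM NADPH (PBS only for the negative control) for 10 min at 37°C. Reaction was started with test compound at 2 µM final. Aliquots were taken at 0.5, 15, 30, 45 and 60 min into cold methanol with internal standard, centrifuged, and the supernatant analysed by LC-MS/MS.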

[7] = Toxicity in nude mouse xenografted with human MGC-803 cells assessed as pathological changes in heart at 5 mg/kg, ip administered once every two days for 21 days by H and E staining based analysis; type: organism-based; settings: in vivo, 504 h, time 21 day
How it was run: (§3)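 Major organs from MGC-803 xenograft nude mice (i.p. dosing in 5% DMSO/saline every 2 days, n = 6) were stained with haematoxylin-eosin and examined at 200×.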

[8] = Toxicity in nude mouse xenografted with human MGC-803 cells assessed as pathological changes in liver at 5 mg/kg, ip administered once every two days for 21 days by H and E staining based analysis; type: organism-based; settings: in vivo, 504 h, time 21 day; how it was run: as §3
[9] = Toxicity in nude mouse xenografted with human MGC-803 cells assessed as pathological changes in spleen at 5 mg/kg, ip administered once every two days for 21 days by H and E staining based analysis; type: organism-based; settings: in vivo, 504 h, time 21 day; how it was run: as §3
[10] = Toxicity in nude mouse xenografted with human MGC-803 cells assessed as pathological changes in lung at 5 mg/kg, ip administered once every two days for 21 days by H and E staining based analysis; type: organism-based; settings: in vivo, 504 h, time 21 day; how it was run: as §3
U-251 [11] = assay: Antitumor activity against human U-251 cells xenografted in nude mouse assessed as tumor inhibition ratio at 10 mg/kg, ip administered once every two days for 21 days relative to control; type: functional; settings: U-251, 504 h, time 21 day; how it was run: as §1
[12] = Toxicity in nude mouse xenografted with human U-251 cells assessed as decrease in body weight at 10 mg/kg, ip administered once every two days for 21 days; type: organism-based; settings: in vivo, 504 h, time 21 day
How it was run: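 Subcutaneous xenograft in nude mice (1×10^6 cells, right flank). At 60–80 mm³, mice were randomised (n = 6 per group) to solvent control or treatment. Compound in 5% v/v DMSO/saline was given i.p. once every 2 days. Body weight was recorded as the indicator of systemic toxicity.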

[13] = Toxicity in nude mouse xenografted with human U-251 cells assessed as decrease in animal movement at 10 mg/kg, ip administered once every two days for 21 days; type: organism-based; settings: in vivo, 504 h, time 21 day
U-251 [14] = assay: Antitumor activity against human U-251 cells xenografted in nude mouse assessed as tumor inhibition ratio at 25 mg/kg, ip administered once every two days for 21 days relative to control; type: functional; settings: U-251, 504 h, time 21 day
How it was run: (§4)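 1×10^6 tumor cells injected s.c. into the right flank of nude mice. At mean tumor volume 60–80 mm³, animals randomized to vehicle or treatment groups (n = 6). Compound in 5% v/v DMSO/saline given i.p. every 2 days. Tumor size and weight recorded; volume = lw²/2 from length and width. Body weight tracked as the systemic toxicity index.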

[15] = Toxicity in nude mouse xenografted with human U-251 cells assessed as decrease in body weight at 25 mg/kg, ip administered once every two days for 21 days; type: organism-based; settings: in vivo, 504 h, time 21 day; how it was run: as §4
[16] = Toxicity in nude mouse xenografted with human U-251 cells assessed as decrease in animal movement at 25 mg/kg, ip administered once every two days for 21 days; type: organism-based; settings: in vivo, 504 h, time 21 day; how it was run: as §4
U-251 [17] = assay: Antitumor activity against human U-251 cells xenografted in nude mouse assessed as tumor inhibition ratio at 5 mg/kg, ip administered once every two days for 21 days relative to control; type: functional; settings: U-251, 504 h, time 21 day; how it was run: as §4

SMILES | inhibition in vivo at 5 mg/kg (MGC-803 [1]) | pIC50 (U-251 [2]) | pIC50 (T-24) | pIC50 (MDA-MB-231) | pIC50 (A549) | pIC50 (HCT-116) | IC50 at 48 h [4] | IC50 at 48 h [5] | further results
CN(C)CCN1C(=O)c2cccc3c(N4CCNCC4)ccc(c23)C1=O | 40.3% | 4.98 | 5.23 | 6.02 | 4.87 | 5.15 | 6.38 µM | 1.99 µM | pIC50 (MGC-803 [3]): 5.76; half-life at 2 µM [6]: > 3.08 h; Activity [7]: Non-Toxic; Activity [8]: Non-Toxic; Activity [9]: Non-Toxic; Activity [10]: Non-Toxic; inhibition in vivo at 10 mg/kg (U-251 [11]): 71.5%; Activity [12]: Toxic; Activity [13]: Toxic
Cn1nnc2c(C(N)=O)ncn2c1=O [TEMOZOLOMIDE] |  | < 4.30 |  |  |  |  |  |  | inhibition in vivo at 25 mg/kg (U-251 [14]): 74.2%; Activity [15]: Toxic; Activity [16]: Toxic
CN(C)CCN1C(=O)c2cccc3cc([N+](=O)[O-])cc(c23)C1=O [MITONAFIDE] |  | 5.01 |  | 5.12 | 5.44 | 4.91 | 2.13 µM | 5.9 µM | 
CN(C)CCN1C(=O)c2cccc3cc(N)cc(c23)C1=O [AMONAFIDE] | 42.2% | < 4.30 | 5.10 | 4.68 | 4.91 | 4.59 | 27.2 µM | 21.9 µM | inhibition in vivo at 5 mg/kg (U-251 [17]): 35.4%
